In general, apparent Kd refers to a dissociation constant that holds for the conditions of the assay.

The results in this text go back to the EternaBench riboswitch data.

This series concerns MS2 coat protein. As to the kind of experiment: apparent Kd, MS2 coat protein; higher = weaker binding; RNA-MaP array; FMN 200 µM where present. The procedure, abridged: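 Apparent Kd: the median of filtered binding-curve fits from single clusters. Designs were transcribed on Illumina sequencing-chip clusters by stalled E. coli RNA polymerase and titrated with SNAP-549-labelled MS2 coat protein from 0.7 or 1.5 nM, doubling to 3 µM, in 100 mM Tris-HCl pH 7.5, 80 mM KCl, 4 mM MgCl2, BSA, DTT, yeast tRNA and Tween-20. Each series ran without and then with constant ligand, and green signal was normalised to red-channel RNA signal and control-cluster median Fmax.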

Where [1] appears, read: designed as: ON switch for flavin mononucleotide, no ligand.
The mark [2] stands for this setting: ligand present: flavin mononucleotide, designed as: ON switch for flavin mononucleotide.
The mark [3] stands for this setting: designed as: OFF switch for flavin mononucleotide, no ligand.
Setting [4] is: ligand present: flavin mononucleotide, designed as: OFF switch for flavin mononucleotide.

Turning to “CUACCUUAUGAGAAGGCGAUCAUGAAACAUGAUCGAGGAUAUCAUGUAAACAUGAGGAUCACCCAUGUAUGGGUAUUAUGGUAA”, the “apparent Kd” value is, setting by setting: under setting [1], 106 nM; under setting [2], 24.4 nM.

Take “AGCAUGUGAGGAUAUGCGGACUCCGGUAAAUCUGGAAUCCAGUAGAAGGCACAUGAGGAUCACCCAUGUGAUAA”: the “apparent Kd” value was found to be 68.2 nM under setting [3] and 55.9 nM under setting [4].

“AAAUAAAUUAGCAUGAUAUCUUCACAUGAGGAUCACCCAUGUCAGGAUAUUUGUCCUAAAAGGACAGAGAAGGGACAUGCUAUA”: the “apparent Kd” value under setting [3] turned out to be 5.78 nM and the “apparent Kd” value under setting [4] came to 7.76 nM.

For the sequence “UGUUCUAUGUAGAAGGCCCAUAUCUGUAUUUAGGGAGGAUAUACAUGAGGAUCACCCAUGUGUAGAGCUGGUGGACUGGUCAGC”, the “apparent Kd” value came out at 13.6 nM under setting [3] and 38.9 nM under setting [4].

As for “AAUAAACUCACAGGAUAUAGCAUAGGCCGCGUGAACUUACAGGCGACUAUGCUAGAAGGGUGACCACAUGAGGAUCACCCAUGU”, the “apparent Kd” value runs as follows: under setting [1], 851 nM; under setting [2], 141 nM.

Take “GGUUGACAUGAGGAUCACCCAUGUGAGGAUAUCGGCUGGUACGUGUUGGCUGGCAUCUCGAGAAGGCACAUAGG”: the “apparent Kd” value under setting [3] came out at 170 nM and the “apparent Kd” value under setting [4] was 58.4 nM.

Take “CGGGCGGGAGGAUAUGCGUGGUUUGUUCUCGUUUGGUGUCUACAUGAGGAUCACCCAUGUAGAAGGCUUGUUUG”: the “apparent Kd” value by setting is: under setting [3], 13.6 nM; under setting [4], 15.8 nM.

Regarding “GGUGCGAUGUAGAAGGCAGAUCUGAUUCAGAUCUGAGGAUAUACAUGAGGAUCACCCAUGUUAAGGCACCGCACGAGAGUGCAA”, the “apparent Kd” value reads like this: under setting [3], 7.4 nM; under setting [4], 13.7 nM.

“UGGUACAUCGGAGGAUAUCAUGUAAAUACAUGAGGAUCACCCAUGUCGAUGGAGACAUCGGAGAUUGAGAAGGCCGAUGUACCU”: the “apparent Kd” value was determined as 480 nM under setting [1] and 23.4 nM under setting [2].

As to “AUUAUGUUAGGAUAUGCUUAUGGUGGAUAGUCCAGUGUGGUGCAGAAGGGACAUGAGGAUCACCCAUGUGCUGA”, the “apparent Kd” value under setting [3] worked out at 53.8 nM and the “apparent Kd” value under setting [4] is 60.6 nM.

On to “AGUAACAGAGGAUAUACUAUUUUAUGUGUUUGUUGUUUUGAACAUGAGGAUCACCCAUGUAGAAGGCUGAAUAA”, for which the “apparent Kd” value stood at 23.9 nM under setting [3] and 24.9 nM under setting [4].

On to “GGGCCCGGAGGAUAUACAUGAGGAUCACCCAUGUAGGGCCCGGGUAUUCCCGGGUUUUGUAGAAGGCCGGGCCC”, for which the “apparent Kd” value under setting [4] was determined as 30.1 nM.

Turning to “GUGUAGAUAGCAGGAUAUCUAUUUCCUACAUGAGGAUCACCCAUGUAGAUGAUCACCCAUGUAAAGGAGAAGGGCUAUCUAUAC”, the “apparent Kd” value is 367 nM under setting [1] and 165 nM under setting [2].

In the case of “AGUCAGAGCAGAGGAUAUAUACAUGAGGAUCACCCAUGUGACUGCCUAUGCUAGAAAUAGUAUGUAUAGAAGGCUGCUCUGACA”, the “apparent Kd” value is, setting by setting: under setting [3], 752 nM; under setting [4], 483 nM.

“GCGGCUAGUGCAGGAUAUCGGCGCGUGUAGCGCCGAGAAGGGCACAUGAGGAUCACCCAUGUGAUCAAUCAAUGCUAAUGCCGC”: the “apparent Kd” value is, setting by setting: under setting [3], 7.38 nM; under setting [4], 25.4 nM.

In the case of “GUGUACGGAGGAUAUAUAUGGGCAGGCUGACCUGCAGCUUCACAUGAGGAUCACCCAUGUAGAAGGCUGUGCAC”, the “apparent Kd” value reads like this: under setting [3], 31.6 nM; under setting [4], 132 nM.

In the case of “UAGUUUUAGCGAGGAUAUCGUAUGUUUAAUUUUUUAUAUUGUUUACAUGAGGAUCACCCAUGUUACGAGAAGGCGCAUGGGAUU”, the “apparent Kd” value is 388 nM under setting [1] and 100 nM under setting [2].

Turning to “CCGAUGGUAUACUAGGAUAUGGGCGCCCUUACAUGAGGAUCACCCAUGUUAUCACAAAUCCGCGGCCAGAAGGAGUUCAUGGGAG”, the “apparent Kd” value reads like this: under setting [1], 176 nM; under setting [2], 134 nM.

For the sequence “AUUUAUGUCAUAGGAUAUAUAAAUAAAUUUAUAACAUGAGGAUCACCCAUGUACUUUGGUAUGAGGUAGAAGGAUGAUAAGAAU”, the “apparent Kd” value runs as follows: under setting [1], 49.6 nM; under setting [2], 31.9 nM.

With “UGAUAACAUGUAGGAUAUGCAGCAUUGACCACUGCAGAAGGACAUGAGGAUCACCCAUGUAGCCGUACUAUGGGAUCACGCAAU”, the “apparent Kd” value came to 47.7 nM under setting [3] and 232 nM under setting [4].

Consider “AAGGCAAUGUCAUGCCCACCGGACAGAAGGCAAUGUGGGCAGCCCGACAUGAGGAUCACCCAUGUUGAGGAUAUGUCCCGUCCU”, for which the “apparent Kd” value worked out at 2.72 nM under setting [3] and 2.85 nM under setting [4].

For the sequence “UGAUCGAGAGAUCUUAGAUUCUGGUAGGAUAUACAUUAUGUUAAAAUUACAUGAGGAUCACCCAUGUAGAAGGACUAGAGUCUA”, the “apparent Kd” value reads like this: under setting [3], 6.13 nM; under setting [4], 9.12 nM.

Turning to “CUUUUGUGAGGAUAUUCGUAGUAGGGUCAUGGCACUAUUAUGAAGAAGGCACAUGAGGAUCACCCAUGUACCUU”, the “apparent Kd” value by setting is: under setting [3], 15.3 nM; under setting [4], 26.8 nM.

Take “CGCAAAGAUGGGUUUAAUGGAGCAUAGGAUAUGCUUGUACAUGAGGAUCACCCAUGUAAUAUUGUGCAGAAGGGUGCAUUUGCG”: the “apparent Kd” value under setting [1] worked out at 293 nM and the “apparent Kd” value under setting [2] was found to be 74.3 nM.

As for “UCAUACGGUGAGGAUAUCUCCGCUAAAGUGUGUAGAGAAGGCGCUACAUGAGGAUCACCCAUGUUUGUGGGCAG”, the “apparent Kd” value reads like this: under setting [3], 402 nM; under setting [4], 149 nM.

For “GAGACAUGUGAGAAGGCGCCACACGCGAGUGGGCGAGGAUAUCACAUGAGGAUCACCCAUGUUAGCCCUCGACCGCGACGCGGG”, the “apparent Kd” value is, setting by setting: under setting [3], 10.1 nM; under setting [4], 47.3 nM.

“ACAUUAGAAGAGAAGGUUCAUACUAUUAUCAACAUACAUGAGGAUCACCCAUGUUGGUGAUUAAGAAAGGAUAUUUAUAACACU”: the “apparent Kd” value by setting is: under setting [3], 23.1 nM; under setting [4], 20.6 nM.

Turning to “AAAGAACAUGAGGAUCACCCAUGUGAGGAUAUGCGAAAACCGCUGACAAACCAGACGGGCAGAAGGCAUAUGGU”, the “apparent Kd” value by setting is: under setting [3], 56.2 nM; under setting [4], 76.3 nM.

On to “CUUUUGUGAGGAUAUUAGUAGUAAAUAAAUAAAAUUUCUACUGAGAAGGCACAUGAGGAUCACCCAUGUUCCUC”, for which the “apparent Kd” value reads like this: under setting [3], 31.9 nM; under setting [4], 182 nM.

As to “GGCUACGUUUCGUAGCAGCUAGGUGAGGAUAUUCAAUUUUUCACAUGAGGAUCACCCAUGUAUGUGAAGAAGGCGCCUAGAAAG”, the “apparent Kd” value is, setting by setting: under setting [1], 12.6 nM; under setting [2], 4.85 nM.

As to “AAUUAUAUGUAGAAGGUACUAACAUAAGUGUUGUAAGGAUAUACCAAUUUAUUAGUUUUAAAGUUACAUGAGGAUCACCCAUGU”, the “apparent Kd” value turned out to be 12.4 nM under setting [1] and 7.98 nM under setting [2].

Consider “AAAAAACAUGAGGAUCACCCAUGUGAGGAUAUUAAAAAUAAGAAGGCAUAAAAAAAAAUAAGAAGGCACAUGAA”, for which the “apparent Kd” value came to 31.7 nM under setting [3] and 44.8 nM under setting [4].

For “UUGUUGUAUGUAGGAUAUGCAUAUUAUUAUUAUGCAGAAGGACAUGAGGAUCACCCAUGUAUGUUAUUAUUAUAUGUUAUAUAU”, the “apparent Kd” value by setting is: under setting [3], 27.6 nM; under setting [4], 35.6 nM.

On to “UGGAUCAUGGGAGGAUAUCCUCAAGAGACAUGAGGAUCACCCAUGUAUUAUAAGCCUAAUGGCAUGGAGAAGGCCCAUGAUCCU”, for which the “apparent Kd” value by setting is: under setting [1], 377 nM; under setting [2], 54 nM.

In the case of “UUUUUGUCAGAGGAUAUCAUAGUCAGUUUUAAGUGAGAAGGUUGAACAUGAGGAUCACCCAUGUGACCUUGGUG”, the “apparent Kd” value was 23.6 nM under setting [3] and 21.6 nM under setting [4].

Consider “ACCGGGUACACAGGAUAUCACGUCCUGACAUGAGGAUCACCCAUGUCGGUCUGAGAAGGGUGGUCCCGCAGCCGACUGUGAUGG”, for which the “apparent Kd” value turned out to be 254 nM under setting [1] and 27.3 nM under setting [2].

For “GUCACGUCAGGAUAUCUGAUGUCUAACUUCGGUUAGACAUCAGAGAAGGGACAUGAGGAUCACCCAUGUGACAG”, the “apparent Kd” value worked out at 140 nM under setting [3] and 275 nM under setting [4].

“GUUAAUUAGUGAGGAUAUACAUAAUUUAAUACUGUAGAAGGCACAAUCCUCAAGACAUGAGGAUCACCCAUGUGAUAAUAAGCU”: the “apparent Kd” value runs as follows: under setting [3], 34.9 nM; under setting [4], 174 nM.

On to “GCUGCAUGCAGAGGAUAUGACACAUGAGGAUCACCCAUGUAAUAAAUGAGAUUUUCGAAUGUAUCUCAGAAGGCUGCAUGCAGC”, for which the “apparent Kd” value turned out to be 16.6 nM under setting [3] and 89.4 nM under setting [4].

As for “GGUAAGAUGCAGAAGGUGUUAGCUAGAGCUACGACAUGAGGAUCACCCAUGUACUAGAAACAGUACAAGGAUAUGCAUCUUACC”, the “apparent Kd” value by setting is: under setting [1], 18.4 nM; under setting [2], 6.38 nM.

In the case of “UGUUGUAUUACAGGAUAUCUAUUAGUUUAAUUUAGAGAAGGGUAUUCACAUGAGGAUCACCCAUGUAUAUACGAGGAAGUUGUG”, the “apparent Kd” value reads like this: under setting [1], 53 nM; under setting [2], 62.2 nM.

Take “GACAGUGCAAUAAUAAUAAGAUCUACAUGAGGAUCACCCAUGUAGGAUAUCGUCAGGAAUACUGACGAGAAGGACAUAGCACUG”: the “apparent Kd” value under setting [3] was determined as 13.1 nM and the “apparent Kd” value under setting [4] worked out at 15 nM.

Turning to “AUCAGCUCGUCAGGAUAUACGUCACUGCGUCAGCAGUGUGGUAAUAUCACAUGAGGAUCACCCAUGUAGAAGGGACGAGCUGAU”, the “apparent Kd” value under setting [3] was found to be 5.27 nM and the “apparent Kd” value under setting [4] was determined as 6.28 nM.

As for “GUCGGGUCUCACGCGUCGGUCCACAUGAGGAUCACCCAUGUCAAGGAUAUAGCGUCUUCCGGGCGUUAGAAGGUGACCAUUGGC”, the “apparent Kd” value under setting [3] was determined as 34.6 nM and the “apparent Kd” value under setting [4] was 48.1 nM.

For “AAGAACAUUGACAUGAGGAUCACCCAUGUUGCAGCUAGCUACAGAAGGCACGCGGUACCAAAGGGUGAGGAUAUGUAGGGCCAU”, the “apparent Kd” value by setting is: under setting [1], 93.4 nM; under setting [2], 17.2 nM.

For the sequence “UUUAAUCGAAACAUGAGGAUCACCCAUGUGUUGUAAUUAACAUAGGAUAUUUGUAUACUUUUAUAAAAGAAGGAUGAUAAUACU”, the “apparent Kd” value reads like this: under setting [1], 17.8 nM; under setting [2], 13 nM.

In the case of “GCCUUAUCUGUCAGGAUAUACAAUAAAAUAAUUUUGUAGAAGGGACAUGAGGAUCACCCAUGUACAUUACAUUG”, the “apparent Kd” value under setting [3] came out at 58.3 nM and the “apparent Kd” value under setting [4] was 257 nM.

With “UAUGACAUGAGGAUCACCCAUGUCAGCGAGAAAUGAGAGUCACAGGAUAUGUUUUCGGCCGGCAGACAGAAGGGUGACCCUCAG”, the “apparent Kd” value under setting [1] is 7.21 nM and the “apparent Kd” value under setting [2] amounted to 6.89 nM.
